This passage reports Activity, EC50 and EC90 results from ChEMBL document CHEMBL1143898, “Synthesis and study of antiviral and anti-radical properties of aminophenol derivatives” (Bioorg Med Chem Lett, 2008).

Calls of active or inactive are those of the source.

The subject of assay [1] is Peritoneal macrophage cell. In words: Inhibition of zymosan-stimulated ROS production in rat peritoneal macrophages. The assay is classed as functional, cell-based. The procedure, abridged:
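ROS generation measured by luminol-dependent chemiluminescence with and without compound; EC50 and EC90 taken as concentrations lowering luminescence intensity by 50% and 90%.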

Assay [2] can be described thus: Cytotoxicity against human rhabdomyosarcoma cells assessed as maximum non-toxic concentrations after 72 hrs. The assay is classed as functional. The essentials:
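Non-infected RD cell cultures exposed to compound for 72 h; maximum non-toxic concentration determined.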

Assay [3] deals with Human alphaherpesvirus 1. As to the kind of experiment: Antiviral activity against HSV1-induced cytopathic effect in human rhabdomyosarcoma cells assessed as suppression of viral replication. The assay is classed as functional, organism-based. The essentials: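 HSV-1 infected human rhabdomyosarcoma (RD) cell culture; cytopathic effect based method. Compound predissolved in 10% ethanol, then twofold dilutions made in maintenance medium 199. Criterion: reduction of virus titer relative to untreated infected control; concentrations suppressing virus replication by 50% and 90% calculated (EC50, EC90).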

In general, EC50 refers to the concentration that produces a half-maximal response. By EC90 is commonly meant the point of the concentration-response curve where the effect stands at 90%.

As for `CC(=O)Nc1cc(C(C)(C)C)cc(C(C)(C)C)c1O`, the result in assay [1] was inactive. Also, the Activity in assay [2] turned out to be 379.7 µM. In addition, in assay [3], the EC50 worked out at 8.5 µM and the EC90 was 14.8 µM.

With `CCCC(=O)Nc1cc(C(C)(C)C)cc(C(C)(C)C)c1O`, the result in assay [1] was inactive. Also, in assay [2], the Activity is 686.2 µM. Moreover, in assay [3], the EC50 was 8.6 µM and the EC90 came out at 14.1 µM.

Take `CC(C)(C)c1cc(Nc2ccccc2)c(O)c(C(C)(C)C)c1`: the EC50 in assay [1] was 9.8 µM. Moreover, the Activity in assay [2] turned out to be 336.7 µM. For the same compound, in assay [3], the EC50 turned out to be 23 µM and the EC90 was 169 µM.

Turning to `COc1c(NC(C)=O)cc(C(C)(C)C)cc1C(C)(C)C`, in assay [2], the Activity was 1444 µM. Also, in assay [3], the EC50 was 798 µM and the EC90 is 1960 µM.

Regarding `CCC(=O)Nc1cc(C(C)(C)C)cc(C(C)(C)C)c1O`, the outcome in assay [1] was inactive. For the same compound, the Activity in assay [2] worked out at 720.9 µM. In assay [3], the concentration giving a half-maximal response (EC50) was found to be 38.2 µM and the EC90 was 64.5 µM.

For the compound `CC(C)(C)c1cc(N)c(O)c(C(C)(C)C)c1`, the EC50 in assay [1] was determined as 0.06 µM; in assay [3], 87.3 µM. Besides, the Activity in assay [2] amounted to 113.2 µM. Further, in assay [3], the EC90 was 288 µM.

As for `COc1c(Nc2ccccc2)cc(C(C)(C)C)cc1C(C)(C)C`, the outcome in assay [1] was inactive. The Activity in assay [2] was determined as 722 µM. In assay [3], the EC50 came out at 255 µM and the EC90 came out at 624 µM.
